Results gathered from unrelated publications.
Compare with care: the assays were run in different laboratories.
ADRA1A: Alpha-1A adrenergic receptor (ADRA1A, Homo sapiens, UniProt P35348)
MAL12: Alpha-glucosidase MAL12 (MAL12, Saccharomyces cerevisiae S288c, UniProt P53341)
MAOA: Amine oxidase [flavin-containing] A (MAOA, Homo sapiens, UniProt P21397)
FABP1: Fatty acid-binding protein, liver (FABP1, Homo sapiens, UniProt P07148)

COc1cc2c3c(c1OC)-c1c(OC)ccc(Br)c1CC3N(C)CC2 (stereo not shown)
Ki (ADRA1A; cell-free assay, radioligand): 0.016 µM

CCc1ccc(N2C(=O)/C(=C3/C(=O)N(C)c4ccc(Cl)cc43)NC2=S)cc1
IC50 (MAL12; enzyme activity, inhibitor, absorbance): 128 µM

COc1cc2c(cc1OC)CN(CCc1ccc(NC(=O)c3cccc4c(=O)c5cccc(OC)c5[nH]c34)cc1)CC2
Ki (ADRA1A; cell-free assay): 0.183 µM

CN1C(=S)N(c2ccccc2)C(=O)/C1=C1/C(=O)N(C)c2ccc(Cl)cc21
IC50 (MAL12; enzyme activity, inhibitor, absorbance): 157 µM

CC[C@H](C)[C@H](NC(=O)[C@H](C)NC(=O)[C@H](CCC(=O)O)NC(=O)[C@H](Cc1c[nH]cn1)NC(=O)[C@H](CC(C)C)NC(=O)[C@@H](NC(=O)[C@H](Cc1ccccc1)NC(=O)[C@H](CO)NC(=O)[C@@H](NC(=O)[C@H](CC(C)C)NC(=O)[C@H](CC(=O)O)NC(=O)[C@H](CC(C)C)NC(=O)[C@@H]1CCCN1)[C@@H](C)O)C(C)C)C(=O)O
IC50 (MAOA; enzyme activity, inhibitor, fluorescence): 73 µM

Cc1cc(SC2=C(O)C[C@@](CCc3ccc(N)cc3)(C(C)C)OC2=O)c(C(C)(C)C)cc1CO
Kd (FABP1; ligand displacement, fluorescence): 1.68 µM

COc1cc2c3c(c1OC)-c1c(OC)ccc(Cl)c1CC3N(C)CC2 (racemic)
Ki (ADRA1A; cell-free assay, radioligand): 0.023 µM

O=C(Nc1ccc([N+](=O)[O-])cc1Cl)c1cc(Cl)ccc1O
Kd (FABP1; ligand displacement, fluorescence): 9.69 µM

CCOC(=O)c1ccc(OC(=O)CCCCCN=C(N)N)cc1
IC50 (Kallikrein-7 (KLK7, Homo sapiens, UniProt P49862); enzyme activity, inhibitor): 15.6 µM

O=S(=O)(O)C(F)(F)C(F)(F)C(F)(F)C(F)(F)C(F)(F)C(F)(F)F
Kd (FABP1; ligand displacement, fluorescence): 11.2 µM

CC[C@H](C)[C@H](N)C(=O)N1CCC[C@H]1C(=O)N1CCC[C@H]1C(=O)NCC(=O)N[C@H](C(=O)N1CCC[C@H]1C(=O)N[C@@H](Cc1ccc(O)cc1)C(=O)O)C(C)C
IC50 (MAOA; enzyme activity, inhibitor, fluorescence): 829 µM

COc1cc(O)cc(/C=C/c2ccc(O)cc2)c1
IC50 (MAL12; enzyme activity, inhibitor, absorbance; pH 6.8): 11.7 µM

O=P(Oc1ccccc1)(Oc1ccccc1)C(NCc1cncc2ccccc12)c1ccc(O)cc1 (stereo not shown)
IC50 (sn-1-specific diacylglycerol lipase ABHD11 (ABHD11, Homo sapiens, UniProt Q8NFV4); enzyme activity, inhibitor; lysate): 1.9 µM
